Measured values as given in ChEMBL document CHEMBL1147115 (2007).
In brackets after ≈: the same amount, converted by molar mass.

Key:
Klebsiella pneumoniae [1] = assay: Antimicrobial activity against ESBL producing Klebsiella pneumoniae 265 isolate; type: functional
Klebsiella pneumoniae [2] = assay: Antimicrobial activity against ESBL producing Klebsiella pneumoniae 268 isolate; type: functional
Klebsiella pneumoniae [3] = assay: Antimicrobial activity against ESBL producing Klebsiella pneumoniae 270 isolate; type: functional
Klebsiella pneumoniae [4] = assay: Antimicrobial activity against ESBL producing Klebsiella pneumoniae 260 isolate; type: functional
Klebsiella pneumoniae [5] = assay: Antimicrobial activity against ESBL producing Klebsiella pneumoniae 264 isolate; type: functional
Escherichia coli [6] = assay: Antimicrobial activity against ESBL producing Escherichia coli 311 isolate; type: functional
Klebsiella pneumoniae [7] = assay: Antimicrobial activity against ESBL producing Klebsiella pneumoniae 255 isolate; type: functional
Klebsiella pneumoniae [8] = assay: Antimicrobial activity against ESBL producing Klebsiella pneumoniae 254 isolate; type: functional
Klebsiella pneumoniae [9] = assay: Antimicrobial activity against ESBL producing Klebsiella pneumoniae 259 isolate; type: functional
Klebsiella pneumoniae [10] = assay: Antimicrobial activity against ESBL producing Klebsiella pneumoniae 263 isolate; type: functional
Klebsiella pneumoniae [11] = assay: Antimicrobial activity against ESBL producing Klebsiella pneumoniae 266 isolate; type: functional
Klebsiella pneumoniae [12] = assay: Antimicrobial activity against ESBL producing Klebsiella pneumoniae 257 isolate; type: functional
Klebsiella pneumoniae [13] = assay: Antimicrobial activity against ESBL producing Klebsiella pneumoniae 258 isolate; type: functional
Klebsiella pneumoniae [14] = assay: Antimicrobial activity against ESBL producing Klebsiella pneumoniae 262 isolate; type: functional
Klebsiella pneumoniae [15] = assay: Antimicrobial activity against ESBL producing Klebsiella pneumoniae 261 isolate; type: functional
Escherichia coli [16] = assay: Antimicrobial activity against Escherichia coli ATCC 25922 isolate infected thigh infection model ICR mouse; type: functional, Thigh muscle
How it was run: (§1)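 Female ICR mice (~25 g) were made neutropenic with cyclophosphamide ip (150 and 100 mg/kg, days −4 and −1) and renally impaired with uranyl nitrate 5 mg/kg ip (day −3). Each thigh got 0.1 ml of 10^5 CFU/ml (or 10^7 for high inoculum) im 2 h pre-therapy. Human-simulated regimens were given sc, three mice per group, for 24 h. Efficacy was the log10 CFU/thigh change versus 0-h controls.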

Escherichia coli [17] = assay: Antimicrobial activity against Escherichia coli 120 isolate infected thigh infection model ICR mouse; type: functional, Thigh muscle; how it was run: as §1
Escherichia coli [18] = assay: Antimicrobial activity against ESBL producing Escherichia coli 320 isolate infected thigh infection model ICR mouse; type: functional, Thigh muscle; how it was run: as §1
Escherichia coli [19] = assay: Antimicrobial activity against ESBL producing Escherichia coli 321 isolate infected thigh infection model ICR mouse; type: functional, Thigh muscle; how it was run: as §1
Escherichia coli [20] = assay: Antimicrobial activity against ESBL producing Escherichia coli 322 isolate infected thigh infection model ICR mouse; type: functional, Thigh muscle; how it was run: as §1
Escherichia coli [21] = assay: Antimicrobial activity against ESBL producing Escherichia coli 310 isolate infected thigh infection model ICR mouse; type: functional, Thigh muscle; how it was run: as §1
Escherichia coli [22] = assay: Antimicrobial activity against ESBL producing Escherichia coli 312 isolate infected thigh infection model ICR mouse; type: functional, Thigh muscle; how it was run: as §1
Escherichia coli [23] = assay: Antimicrobial activity against ESBL producing Escherichia coli 318 isolate infected thigh infection model ICR mouse; type: functional, Thigh muscle; how it was run: as §1
Escherichia coli [24] = assay: Antimicrobial activity against ESBL producing Escherichia coli 243 isolate infected thigh infection model ICR mouse; type: functional, Thigh muscle; how it was run: as §1
Escherichia coli [25] = assay: Antimicrobial activity against ESBL producing Escherichia coli 285 isolate infected thigh infection model ICR mouse; type: functional, Thigh muscle; how it was run: as §1
Klebsiella pneumoniae [26] = assay: Antimicrobial activity against ESBL producing Klebsiella pneumoniae 225 isolate infected thigh infection model ICR mouse; type: functional, Thigh muscle; how it was run: as §1
Klebsiella pneumoniae [27] = assay: Antimicrobial activity against ESBL producing Klebsiella pneumoniae 60 isolate infected thigh infection model ICR mouse; type: functional, Thigh muscle; how it was run: as §1
Escherichia coli [28] = assay: Antimicrobial activity against ESBL producing Escherichia coli 315 isolate infected thigh infection model ICR mouse; type: functional, Thigh muscle; how it was run: as §1
Escherichia coli [29] = assay: Antimicrobial activity against ESBL producing Escherichia coli 130 isolate infected thigh infection model ICR mouse; type: functional, Thigh muscle; how it was run: as §1
Klebsiella pneumoniae [30] = assay: Antimicrobial activity against ESBL producing Klebsiella pneumoniae 265 isolate infected thigh infection model ICR mouse; type: functional, Thigh muscle; how it was run: as §1
Escherichia coli [31] = assay: Antimicrobial activity against ESBL producing Escherichia coli 133 isolate infected thigh infection model ICR mouse; type: functional, Thigh muscle; how it was run: as §1
Klebsiella pneumoniae [32] = assay: Antimicrobial activity against ESBL producing Klebsiella pneumoniae 101 isolate infected thigh infection model ICR mouse; type: functional, Thigh muscle; how it was run: as §1
Klebsiella pneumoniae [33] = assay: Antimicrobial activity against ESBL producing Klebsiella pneumoniae 230 isolate infected thigh infection model ICR mouse; type: functional, Thigh muscle; how it was run: as §1
Klebsiella pneumoniae [34] = assay: Antimicrobial activity against ESBL producing Klebsiella pneumoniae 268 isolate infected thigh infection model ICR mouse; type: functional, Thigh muscle; how it was run: as §1
Klebsiella pneumoniae [35] = assay: Antimicrobial activity against ESBL producing Klebsiella pneumoniae 270 isolate infected thigh infection model ICR mouse; type: functional, Thigh muscle; how it was run: as §1
Klebsiella pneumoniae [36] = assay: Antimicrobial activity against ESBL producing Klebsiella pneumoniae 260 isolate infected thigh infection model ICR mouse; type: functional, Thigh muscle; how it was run: as §1
Klebsiella pneumoniae [37] = assay: Antimicrobial activity against ESBL producing Klebsiella pneumoniae 264 isolate infected thigh infection model ICR mouse; type: functional, Thigh muscle; how it was run: as §1
Escherichia coli [38] = assay: Antimicrobial activity against ESBL producing Escherichia coli 311 isolate infected thigh infection model ICR mouse; type: functional, Thigh muscle; how it was run: as §1
Klebsiella pneumoniae [39] = assay: Antimicrobial activity against ESBL producing Klebsiella pneumoniae 255 isolate infected thigh infection model ICR mouse; type: functional, Thigh muscle; how it was run: as §1
Klebsiella pneumoniae [40] = assay: Antimicrobial activity against ESBL producing Klebsiella pneumoniae 254 isolate infected thigh infection model ICR mouse; type: functional, Thigh muscle; how it was run: as §1
Klebsiella pneumoniae [41] = assay: Antimicrobial activity against ESBL producing Klebsiella pneumoniae 259 isolate infected thigh infection model ICR mouse; type: functional, Thigh muscle; how it was run: as §1
Klebsiella pneumoniae [42] = assay: Antimicrobial activity against ESBL producing Klebsiella pneumoniae 263 isolate infected thigh infection model ICR mouse; type: functional, Thigh muscle; how it was run: as §1
Klebsiella pneumoniae [43] = assay: Antimicrobial activity against ESBL producing Klebsiella pneumoniae 266 isolate infected thigh infection model ICR mouse; type: functional, Thigh muscle; how it was run: as §1
Klebsiella pneumoniae [44] = assay: Antimicrobial activity against ESBL producing Klebsiella pneumoniae 257 isolate infected thigh infection model ICR mouse; type: functional, Thigh muscle; how it was run: as §1
Klebsiella pneumoniae [45] = assay: Antimicrobial activity against ESBL producing Klebsiella pneumoniae 258 isolate infected thigh infection model ICR mouse; type: functional, Thigh muscle; how it was run: as §1
Klebsiella pneumoniae [46] = assay: Antimicrobial activity against ESBL producing Klebsiella pneumoniae 262 isolate infected thigh infection model ICR mouse; type: functional, Thigh muscle; how it was run: as §1
Klebsiella pneumoniae [47] = assay: Antimicrobial activity against ESBL producing Klebsiella pneumoniae 256 isolate infected thigh infection model ICR mouse; type: functional, Thigh muscle; how it was run: as §1
Klebsiella pneumoniae [48] = assay: Antimicrobial activity against ESBL producing Klebsiella pneumoniae 261 isolate infected thigh infection model ICR mouse; type: functional, Thigh muscle; how it was run: as §1
Klebsiella pneumoniae [49] = assay: Bacteriostasis activity against ESBL producing Klebsiella pneumoniae 262 isolate at 8 ug/ml; type: functional
Klebsiella pneumoniae [50] = assay: Antimicrobial activity against ESBL producing Klebsiella pneumoniae 230 isolate; type: functional
Escherichia coli [51] = assay: Antimicrobial activity against ESBL producing Escherichia coli 130 isolate; type: functional
Escherichia coli [52] = assay: Antimicrobial activity against Escherichia coli ATCC 25922 isolate; type: functional
Escherichia coli [53] = assay: Antimicrobial activity against Escherichia coli 120 isolate; type: functional
Escherichia coli [54] = assay: Antimicrobial activity against ESBL producing Escherichia coli 320 isolate; type: functional
Escherichia coli [55] = assay: Antimicrobial activity against ESBL producing Escherichia coli 321 isolate; type: functional
Escherichia coli [56] = assay: Antimicrobial activity against ESBL producing Escherichia coli 322 isolate; type: functional
Escherichia coli [57] = assay: Antimicrobial activity against ESBL producing Escherichia coli 310 isolate; type: functional
Escherichia coli [58] = assay: Antimicrobial activity against ESBL producing Escherichia coli 312 isolate; type: functional
Escherichia coli [59] = assay: Antimicrobial activity against ESBL producing Escherichia coli 118 isolate; type: functional
Escherichia coli [60] = assay: Antimicrobial activity against ESBL producing Escherichia coli 243 isolate; type: functional
Escherichia coli [61] = assay: Antimicrobial activity against ESBL producing Escherichia coli 285 isolate; type: functional
Klebsiella pneumoniae [62] = assay: Antimicrobial activity against ESBL producing Klebsiella pneumoniae 225 isolate; type: functional
Klebsiella pneumoniae [63] = assay: Antimicrobial activity against ESBL producing Klebsiella pneumoniae 60 isolate; type: functional
Escherichia coli [64] = assay: Antimicrobial activity against ESBL producing Escherichia coli 315 isolate; type: functional
Escherichia coli [65] = assay: Antimicrobial activity against ESBL producing Escherichia coli 133 isolate; type: functional
Klebsiella pneumoniae [66] = assay: Antimicrobial activity against ESBL producing Klebsiella pneumoniae 101 isolate; type: functional

## C[C@@H](O)[C@H]1C(=O)N2C(C(=O)O)=C(S[C@@H]3CN[C@H](C(=O)N(C)C)C3)[C@H](C)[C@H]12 [MEROPENEM]
Klebsiella pneumoniae [1]
  MIC: 0.125 µg/mL (≈ 0.326 µM)
Klebsiella pneumoniae [2]
  MIC: 0.125 µg/mL (≈ 0.326 µM)
Klebsiella pneumoniae [3]
  MIC: 0.25 µg/mL (≈ 0.652 µM)
Klebsiella pneumoniae [4]
  MIC: 0.5 µg/mL (≈ 1.3 µM)
Klebsiella pneumoniae [5]
  MIC: 0.5 µg/mL (≈ 1.3 µM)
Escherichia coli [6]
  MIC: 0.75 µg/mL (≈ 1.96 µM)
Klebsiella pneumoniae [7]
  MIC: 1 µg/mL (≈ 2.61 µM)
Klebsiella pneumoniae [8]
  MIC: 2 µg/mL (≈ 5.22 µM)
Klebsiella pneumoniae [9]
  MIC: 2 µg/mL (≈ 5.22 µM)
Klebsiella pneumoniae [10]
  MIC: 2 µg/mL (≈ 5.22 µM)
Klebsiella pneumoniae [11]
  MIC: 2 µg/mL (≈ 5.22 µM)
Klebsiella pneumoniae [12]
  MIC: 4 µg/mL (≈ 10.4 µM)
Klebsiella pneumoniae [13]
  MIC: 4 µg/mL (≈ 10.4 µM)
Klebsiella pneumoniae [14]
  MIC: 8 µg/mL (≈ 20.9 µM)
Klebsiella pneumoniae [15]
  MIC: 32 µg/mL (≈ 83.4 µM)
Escherichia coli [16]
  fT>MIC: 93%
Escherichia coli [17]
  fT>MIC: 93%
Escherichia coli [18]
  fT>MIC: 93%
Escherichia coli [19]
  fT>MIC: 93%
Escherichia coli [20]
  fT>MIC: 93%
Escherichia coli [21]
  fT>MIC: 90%
Escherichia coli [22]
  fT>MIC: 90%
Escherichia coli [23]
  fT>MIC: 90%
Escherichia coli [24]
  fT>MIC: 90%
Escherichia coli [25]
  fT>MIC: 90%
Klebsiella pneumoniae [26]
  fT>MIC: 90%
Klebsiella pneumoniae [27]
  fT>MIC: 88%
Escherichia coli [28]
  fT>MIC: 85%
Escherichia coli [29]
  fT>MIC: 85%
Klebsiella pneumoniae [30]
  fT>MIC: 85%
Escherichia coli [31]
  fT>MIC: 85%
Klebsiella pneumoniae [32]
  fT>MIC: 85%
Klebsiella pneumoniae [33]
  fT>MIC: 85%
Klebsiella pneumoniae [34]
  fT>MIC: 85%
Klebsiella pneumoniae [35]
  fT>MIC: 80%
Klebsiella pneumoniae [36]
  fT>MIC: 75%
Klebsiella pneumoniae [37]
  fT>MIC: 75%
Escherichia coli [38]
  fT>MIC: 70%
Klebsiella pneumoniae [39]
  fT>MIC: 65%
Klebsiella pneumoniae [40]
  fT>MIC: 58%
Klebsiella pneumoniae [41]
  fT>MIC: 58%
Klebsiella pneumoniae [42]
  fT>MIC: 58%
Klebsiella pneumoniae [43]
  fT>MIC: 58%
Klebsiella pneumoniae [44]
  fT>MIC: 45%
Klebsiella pneumoniae [45]
  fT>MIC: 45%
Klebsiella pneumoniae [46]
  fT>MIC: 30%
Klebsiella pneumoniae [47]
  fT>MIC: 18%
Klebsiella pneumoniae [48]
  fT>MIC: 5%
Klebsiella pneumoniae [49]
  MIC: 8 µg/mL (≈ 20.9 µM)
Klebsiella pneumoniae [50]
  MIC: 0.094 µg/mL (≈ 0.245 µM)
Escherichia coli [51]
  MIC: 0.125 µg/mL (≈ 0.326 µM)
Escherichia coli [52]
  MIC: 0.03 µg/mL (≈ 0.0782 µM)
Escherichia coli [53]
  MIC: 0.03 µg/mL (≈ 0.0782 µM)
Escherichia coli [54]
  MIC: 0.03 µg/mL (≈ 0.0782 µM)
Escherichia coli [55]
  MIC: 0.032 µg/mL (≈ 0.0834 µM)
Escherichia coli [56]
  MIC: 0.032 µg/mL (≈ 0.0834 µM)
Escherichia coli [57]
  MIC: 0.047 µg/mL (≈ 0.123 µM)
Escherichia coli [58]
  MIC: 0.047 µg/mL (≈ 0.123 µM)
Escherichia coli [59]
  MIC: 0.047 µg/mL (≈ 0.123 µM)
Escherichia coli [60]
  MIC: 0.047 µg/mL (≈ 0.123 µM)
Escherichia coli [61]
  MIC: 0.047 µg/mL (≈ 0.123 µM)
Klebsiella pneumoniae [62]
  MIC: 0.047 µg/mL (≈ 0.123 µM)
Klebsiella pneumoniae [63]
  MIC: 0.064 µg/mL (≈ 0.167 µM)
Escherichia coli [64]
  MIC: 0.094 µg/mL (≈ 0.245 µM)
Escherichia coli [65]
  MIC: 0.094 µg/mL (≈ 0.245 µM)
Klebsiella pneumoniae [66]
  MIC: 0.094 µg/mL (≈ 0.245 µM)
